This passage reports inhibition, IC50 and Activity results from ChEMBL document CHEMBL1221168, “Activity-based probes that target diverse cysteine protease families” (Nat Chem Biol, 2005).

The source made the active and inactive calls. The rule behind the calls is not given here.

As usually defined, the IC50 is the midpoint of a concentration-inhibition curve. Low readings indicate greater potency in that assay, high ones weaker potency in that assay.

For test [1], the target named is T1, Pro-cathepsin H (Rattus norvegicus) (UniProt P00786).
T1 sequence (whole entry): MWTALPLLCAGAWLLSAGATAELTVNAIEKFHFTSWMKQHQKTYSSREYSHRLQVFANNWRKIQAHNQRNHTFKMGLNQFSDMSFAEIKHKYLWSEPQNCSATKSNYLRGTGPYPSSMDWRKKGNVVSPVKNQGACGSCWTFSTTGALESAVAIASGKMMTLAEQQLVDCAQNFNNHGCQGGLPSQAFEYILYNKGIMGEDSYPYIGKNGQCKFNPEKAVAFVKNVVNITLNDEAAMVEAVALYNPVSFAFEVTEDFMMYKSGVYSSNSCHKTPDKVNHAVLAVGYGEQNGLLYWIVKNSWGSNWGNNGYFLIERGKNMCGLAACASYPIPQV
The test can be described thus: Binding affinity to cathepsin H in crude rat liver homogenates using [125I]DCG-04 based competition protein labeling up to 50 uM by SDS-PAGE method. Format: tissue-based. In outline: (§1)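 Rat liver lysate (50 µg protein in 50 mM sodium acetate, 2 mM DTT, 5 mM MgCl2, pH 5.5) was preincubated with compound from 50 mM DMSO stocks for 30 min at room temperature. [125I]DCG-04 (10^6 c.p.m.) was then added for 45 min at room temperature. Bands were resolved by SDS-PAGE, imaged and quantified, and IC50 was taken from the linear portion of the signal versus inhibitor concentration plot.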

For test [2], the target named is Cathepsin Z (Rattus norvegicus) (UniProt Q9R1T3). Nature of the test: Binding affinity to cathepsin Z in crude rat liver homogenates using [125I]DCG-04 based competition protein labeling up to 50 uM by SDS-PAGE method. The test is classed as tissue-based. The method in brief: as §1
For test [3], the target named is T2, Dipeptidyl peptidase 1 (Rattus norvegicus) (UniProt P80067).
T2 sequence (whole entry): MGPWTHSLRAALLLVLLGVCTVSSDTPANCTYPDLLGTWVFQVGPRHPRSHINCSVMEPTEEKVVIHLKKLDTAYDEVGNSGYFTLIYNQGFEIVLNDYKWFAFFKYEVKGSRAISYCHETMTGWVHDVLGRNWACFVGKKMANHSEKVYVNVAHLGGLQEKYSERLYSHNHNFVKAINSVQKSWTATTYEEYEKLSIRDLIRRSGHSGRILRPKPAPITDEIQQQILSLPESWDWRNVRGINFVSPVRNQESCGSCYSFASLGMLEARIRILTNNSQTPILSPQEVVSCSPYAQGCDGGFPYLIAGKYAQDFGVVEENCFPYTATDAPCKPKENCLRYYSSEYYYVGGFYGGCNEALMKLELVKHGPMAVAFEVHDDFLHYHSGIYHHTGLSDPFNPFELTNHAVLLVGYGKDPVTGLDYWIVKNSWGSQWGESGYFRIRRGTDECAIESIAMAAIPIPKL
Nature of the test: Binding affinity to cathepsin C in crude rat liver homogenates using [125I]DCG-04 based competition protein labeling up to 50 uM by SDS-PAGE method. Format: tissue-based. In outline: as §1

In test [4] the target is T3, Cathepsin J (Rattus norvegicus) (UniProt Q63088).
T3 sequence (whole entry): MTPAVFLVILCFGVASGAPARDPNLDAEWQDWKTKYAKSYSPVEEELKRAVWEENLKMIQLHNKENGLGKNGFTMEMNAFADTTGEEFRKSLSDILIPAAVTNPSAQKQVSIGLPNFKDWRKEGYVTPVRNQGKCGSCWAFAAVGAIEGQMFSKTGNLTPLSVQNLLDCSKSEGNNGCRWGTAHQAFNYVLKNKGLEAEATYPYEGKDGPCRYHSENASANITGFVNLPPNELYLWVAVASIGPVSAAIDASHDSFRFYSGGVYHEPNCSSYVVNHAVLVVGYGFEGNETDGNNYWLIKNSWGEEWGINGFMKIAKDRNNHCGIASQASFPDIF
The test can be described thus: Binding affinity to cathepsin J in crude rat liver homogenates using [125I]DCG-04 based competition protein labeling up to 50 uM by SDS-PAGE method. The test is classed as tissue-based. In outline: as §1

The next test addresses Cathepsin B (Rattus norvegicus, UniProt P00787). The test can be described thus: Binding affinity to cathepsin B in crude rat liver homogenates using [125I]DCG-04 based competition protein labeling by SDS-PAGE method. Format: tissue-based. The method in brief: as §1
A further test addresses T4, Pro-cathepsin H (Rattus norvegicus, UniProt P00786).
T4 sequence (P00786 whole entry): T1 sequence (whole entry)
The test can be described thus: Binding affinity to cathepsin H in crude rat liver homogenates using [125I]DCG-04 based competition protein labeling by SDS-PAGE method. The test is classed as tissue-based. The method in brief: as §1

In a further test the target is T5, Cathepsin J (Rattus norvegicus, UniProt Q63088).
T5 sequence (Q63088 whole entry): T3 sequence (whole entry)
The test can be described thus: Binding affinity to cathepsin J in crude rat liver homogenates using [125I]DCG-04 based competition protein labeling by SDS-PAGE method. Format: tissue-based. In outline: as §1

The target of another test is T6, Dipeptidyl peptidase 1 (Rattus norvegicus, UniProt P80067).
T6 sequence (P80067 whole entry): T2 sequence (whole entry)
The test can be described thus: Binding affinity to cathepsin C in crude rat liver homogenates using [125I]DCG-04 based competition protein labeling by SDS-PAGE method. The test is classed as tissue-based. In outline: as §1

In another test the target is Cathepsin Z (Rattus norvegicus, UniProt Q9R1T3). The test can be described thus: Binding affinity to cathepsin Z in crude rat liver homogenates using [125I]DCG-04 based competition protein labeling by SDS-PAGE method. Format: tissue-based. In outline:
as §1

Test [5] has as its target Cathepsin B (Rattus norvegicus) (UniProt P00787). The test can be described thus: Binding affinity to cathepsin B in crude rat liver homogenates using [125I]DCG-04 based competition protein labeling up to 50 uM by SDS-PAGE method. The test is classed as tissue-based. In outline:
as §1

The target in test [6] is T7, Procathepsin L (Rattus norvegicus) (UniProt P07154).
T7 sequence (whole entry): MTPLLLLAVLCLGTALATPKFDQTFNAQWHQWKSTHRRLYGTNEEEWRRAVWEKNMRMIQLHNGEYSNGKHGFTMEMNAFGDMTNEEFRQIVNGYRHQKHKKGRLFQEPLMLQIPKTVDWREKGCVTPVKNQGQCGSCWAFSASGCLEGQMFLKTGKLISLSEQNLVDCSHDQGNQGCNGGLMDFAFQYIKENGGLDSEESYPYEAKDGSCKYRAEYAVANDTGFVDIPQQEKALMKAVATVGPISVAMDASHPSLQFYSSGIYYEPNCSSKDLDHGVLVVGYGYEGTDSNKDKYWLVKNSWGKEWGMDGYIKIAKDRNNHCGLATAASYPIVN
Nature of the test: Binding affinity to cathepsin L in crude rat liver homogenates assessed as protein labeling. Format: tissue-based. The following applies: tested as the 125I-labelled form.

Test [7] deals with Lys-gingipain (Porphyromonas gingivalis (strain ATCC 33277 / DSM 20709 / JCM 12257)) (UniProt B2RLK2). Nature of the test: Binding affinity to Lys-gingipain in total lcrude cell lysates of Porphyromonas gingivalis assessed as protein lebeling. As to conditions: tested as the 125I-labelled form.
In test [8] the target is Arg-gingipain-1 proteinase (Porphyromonas gingivalis) (UniProt Q51816). Nature of the test: Binding affinity to Arg-gingipain in total lcrude cell lysates of Porphyromonas gingivalis assessed as protein lebeling. The following applies: tested as the 125I-labelled form.

For the molecule `Cc1cccc(C)c1C(=O)OCC(=O)[C@H](CCCNC(=N)N)NC(=O)[C@H](Cc1ccccc1)NC(=O)OCc1ccccc1`, the inhibition result in [1], in [2], in [3] and in test [4] was “inactive” in each case.
For `Cc1cccc(C)c1C(=O)OCC(=O)CNC(=O)[C@H](Cc1ccccc1)NC(=O)OCc1ccccc1`, the inhibition result in test [1], in test [2], in test [3] and in test [4] was “inactive” throughout. At Cathepsin B, this molecule returned an IC50 of 0.12 µM.
On to `CC(=O)N[C@@H](Cc1ccc(O)cc1)C(=O)N[C@@H](Cc1ccccc1)C(=O)N[C@@H](CCCNC(=N)N)C(=O)COC(=O)c1c(C)cccc1C`, for which the IC50 was determined as 12 µM at Pro-cathepsin H; 3.6 µM on Cathepsin J; 3.6 µM on Dipeptidyl peptidase 1; 4.7 µM on Cathepsin Z; 0.0073 µM at Cathepsin B.
As to `COc1ccc(C(=O)OCC(=O)CNC(=O)[C@H](Cc2ccccc2)NC(=O)OCc2ccccc2)cc1`, the inhibition result in test [1], in [2], in test [3], in test [4] and in test [5] was “inactive” throughout.
Regarding `Cc1cccc(C)c1C(=O)OCC(=O)[C@H](CCCN=C(N)N)NC(=O)[C@H](Cc1ccccc1)NC(=O)OCc1ccccc1`, the IC50 on Cathepsin B was determined as 0.015 µM.
Consider `CC(=O)N[C@@H](CCCCNC(=O)CCCCC1SC[C@H]2NC(=O)N[C@@H]12)C(=O)N[C@@H](Cc1ccc(O)c(I)c1)C(=O)NCCCCCC(=O)NCC(=O)COC(=O)c1c(C)cccc1C` (stereo partly specified), for which the result in test [6] was Active.
`Cc1cccc(C)c1C(=O)OCC(=O)CNC(=O)[C@H](CC(C)C)NC(=O)OCc1ccccc1`: the IC50 was 7.9 µM on Pro-cathepsin H, 49 µM at Cathepsin J, 49 µM on Dipeptidyl peptidase 1 and 0.92 µM on Cathepsin B. The inhibition result in test [2] is “inactive”.
As to `CC(=O)N[C@@H](CCCCNC(=O)CCCCC1SC[C@H]2NC(=O)N[C@@H]12)C(=O)N[C@@H](Cc1ccc(O)c(I)c1)C(=O)NCCCCCC(=O)N[C@@H](CC(C)C)C(=O)COC(=O)c1c(C)cccc1C` (stereo partly specified), in test [6], the outcome was Active.
`CC(=O)N[C@@H](CCCCNC(=O)CCCCC1SC[C@H]2NC(=O)N[C@@H]12)C(=O)N[C@@H](Cc1ccc(O)c(I)c1)C(=O)NCCCCCC(=O)N[C@@H](CCCNC(=N)N)C(=O)COC(=O)c1c(C)cccc1C` (stereo partly specified): the result in [7] and in [8] was Active.
Take `CC(=O)N[C@@H](CCCCNC(=O)CCCCC1SC[C@H]2NC(=O)N[C@@H]12)C(=O)N[C@@H](Cc1ccc(O)c(I)c1)C(=O)NCCCCCC(=O)N[C@@H](CCCCN)C(=O)COC(=O)c1c(C)cccc1C` (stereo partly specified): the result in test [7] and in test [8] was Active.
With `CC(=O)N[C@@H](Cc1ccc(O)cc1)C(=O)N[C@@H](Cc1ccccc1)C(=O)NCC(=O)COC(=O)c1c(C)cccc1C`, the IC50 at Pro-cathepsin H came out at 7.9 µM; on Cathepsin J, 6.4 µM; at Dipeptidyl peptidase 1 it was 6.4 µM; on Cathepsin Z, 39 µM; at Cathepsin B it was 0.22 µM.
For `COc1ccc(C(=O)ONC(=O)CNC(=O)[C@H](Cc2ccccc2)NC(=O)OCc2ccccc2)cc1`, the IC50 on Pro-cathepsin H was 6.6 µM; at Cathepsin J, 8.3 µM; on Dipeptidyl peptidase 1 it was 8.3 µM; at Cathepsin Z it was 1.5 µM; on Cathepsin B, 1.2 µM.
